Assay results as given in ChEMBL document CHEMBL2311361, “Diminutive effect on T and B-cell proliferation of non-cytotoxic α-santonin derived 1,2,3-triazoles: a report” (Eur J Med Chem, 2013).

Assays:
[1] = Immunosuppressive activity in Balb/c mouse T cells assessed as inhibition of concanavalin A-induced cell proliferation at 10^-6 M after 48 hrs by MTT assay; type: functional; settings: for inhibition at 1 µM: Mus musculus, Balb/c, T-cell, 48 h
How it was run: (§1)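 Spleens taken aseptically from Balb/c mice (18–22 g). Single-cell suspension made in incomplete RPMI, RBCs lysed with Tris-ammonium chloride, cells washed, resuspended in complete RPMI and checked for viability by trypan blue. Cells seeded at 1 × 10⁶ cells/mL. Compounds in DMSO tested at 1×10⁻⁴, 1×10⁻⁵ and 1×10⁻⁶ M, 48 h, 37 °C, 5% CO₂.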

[2] = Cytotoxicity against in Balb/c mouse B cells at 10^-5 M after 48 hrs by MTT assay; type: cell-based; settings: 10 µM; how it was run: as §1
[3] = Immunosuppressive activity in Balb/c mouse T cells assessed as inhibition of concanavalin A-induced cell proliferation at 10^-5 M after 48 hrs by MTT assay; type: functional; how it was run: as §1
[4] = Cytotoxicity against in Balb/c mouse T cells at 10^-5 M after 48 hrs by MTT assay; type: cell-based; settings: t-cell, 10 µM; how it was run: as §1
[5] = Cytotoxicity against in Balb/c mouse B cells at 10^-4 M after 48 hrs by MTT assay; type: cell-based; settings: 100 µM; how it was run: as §1
[6] = Cytotoxicity against in Balb/c mouse T cells at 10^-4 M after 48 hrs by MTT assay; type: cell-based; settings: t-cell, 100 µM; how it was run: as §1
[7] = Cytotoxicity against in Balb/c mouse T cells at 10^-6 M after 48 hrs by MTT assay; type: cell-based; settings: t-cell, 1 µM; how it was run: as §1
[8] = Cytotoxicity against in Balb/c mouse B cells at 10^-6 M after 48 hrs by MTT assay; type: cell-based; settings: 1 µM; how it was run: as §1
[9] = Immunosuppressive activity in Balb/c mouse B cells assessed as inhibition of LPS-induced cell proliferation at 10^-6 M after 48 hrs by MTT assay; type: functional; how it was run: as §1
[10] = Immunosuppressive activity in Balb/c mouse B cells assessed as inhibition of LPS-induced cell proliferation at 10^-5 M after 48 hrs by MTT assay; type: functional; how it was run: as §1
[11] = Immunosuppressive activity in Balb/c mouse T cells assessed as inhibition of concanavalin A-induced cell proliferation at 10^-4 M after 48 hrs by MTT assay; type: functional; how it was run: as §1
[12] = Immunosuppressive activity in Balb/c mouse B cells assessed as inhibition of LPS-induced cell proliferation at 10^-4 M after 48 hrs by MTT assay; type: functional; how it was run: as §1
[13] = Immunostimulant activity in Balb/c mouse T cells assessed as inhibition of concanavalin A-induced cell proliferation at 10^-4 M after 48 hrs by MTT assay; type: functional; settings: for inhibition at 100 µM: Mus musculus, Balb/c, T-cell, 48 h; how it was run: as §1
[14] = Immunostimulant activity in Balb/c mouse B cells assessed as inhibition of LPS-induced cell proliferation at 10^-4 M after 48 hrs by MTT assay; type: functional; how it was run: as §1
[15] = Immunostimulant activity in Balb/c mouse T cells assessed as inhibition of concanavalin A-induced cell proliferation at 10^-5 M after 48 hrs by MTT assay; type: functional; how it was run: as §1
[16] = Immunostimulant activity in Balb/c mouse B cells assessed as inhibition of LPS-induced cell proliferation at 10^-6 M after 48 hrs by MTT assay; type: functional; how it was run: as §1

| SMILES | inhibition at 1 µM [1] | Activity [2] | inhibition at 10 µM [3] | Activity [4] | Activity [5] | Activity [6] | Activity [7] | Activity [8] | inhibition at 1 µM [9] | inhibition at 10 µM [10] | inhibition at 100 µM [11] | inhibition at 100 µM [12] | inhibition at 100 µM [13] | inhibition at 100 µM [14] | inhibition (INH) [1] | inhibition (INH) [13] | inhibition at 10 µM [15] | inhibition at 1 µM [16] |
| --- | --- | --- | --- | --- | --- | --- | --- | --- | --- | --- | --- | --- | --- | --- | --- | --- | --- | --- |
| Cc1ccc(I)cc1-n1nncc1COc1cc(C)c2c(c1C)[C@@H]1OC(=O)[C@@H](C)[C@@H]1CC2 | 15.8% | Non-toxic | 20% | Non-toxic | Non-toxic | Non-toxic | Non-toxic | Non-toxic | 34.7% | 14.7% | 15.8% | 16.8% | – | – | – | – | – | – |
| Cc1cc(O)c(C)c2c1CC[C@H]1[C@H](C)C(=O)O[C@@H]21 | 20.7% | Non-toxic | 24.4% | Non-toxic | Non-toxic | Non-toxic | Non-toxic | Non-toxic | 23.1% | 23.9% | – | – | 80.5% | 18.8% | – | – | – | – |
| Cc1cc(OCc2cnnn2-c2ccc3c(c2)OCO3)c(C)c2c1CC[C@H]1[C@H](C)C(=O)O[C@@H]21 | 29.5% | Non-toxic | 45.3% | Non-toxic | Non-toxic | Non-toxic | Non-toxic | Non-toxic | 14.7% | 50.5% | 29.5% | 32.6% | – | – | – | – | – | – |
| Cc1cc(OCc2cnnn2-c2cc(F)ccc2I)c(C)c2c1CC[C@H]1[C@H](C)C(=O)O[C@@H]21 | 21.4% | Non-toxic | 31.4% | Non-toxic | Toxic | Toxic | Toxic | Toxic | 20.8% | 24.2% | – | 14.2% | 19.2% | – | 17.5% | 19.16% | 10.8% | – |
| COc1cc(-n2nncc2COc2cc(C)c3c(c2C)[C@@H]2OC(=O)[C@@H](C)[C@@H]2CC3)cc(OC)c1OC | 20% | Non-toxic | 14.7% | Non-toxic | Non-toxic | Non-toxic | Non-toxic | Non-toxic | 16.8% | 26.3% | 16.8% | 14.7% | – | – | – | – | – | – |
| Cc1cc(OCc2cnnn2-c2cccc(C(N)=O)c2)c(C)c2c1CC[C@H]1[C@H](C)C(=O)O[C@@H]21 | 28.4% | Non-toxic | 29.5% | Non-toxic | Non-toxic | Non-toxic | Non-toxic | Non-toxic | 44.2% | 36.8% | 6.31% | 8.42% | – | – | – | – | – | – |
| Cc1cc(OCc2cnnn2-c2ccc(C=O)cc2)c(C)c2c1CC[C@H]1[C@H](C)C(=O)O[C@@H]21 | 5.83% | Non-toxic | 6.66% | Non-toxic | Non-toxic | Non-toxic | Non-toxic | Non-toxic | 24.2% | 22.5% | 20.8% | 35% | – | – | – | – | – | – |
| Cc1cc(OCc2cnnn2-c2cccc(Br)c2COc2cccc(Br)c2)c(C)c2c1CC[C@H]1[C@H](C)C(=O)O[C@@H]21 | 14.2% | Non-toxic | – | Non-toxic | Non-toxic | Non-toxic | Toxic | Toxic | 24.2% | 16.7% | – | 17.5% | 2.5% | – | – | – | – | – |
| COc1ccc2cc(-n3nncc3COc3cc(C)c4c(c3C)[C@@H]3OC(=O)[C@@H](C)[C@@H]3CC4)ccc2c1 | 93.9% | Non-toxic | 95.1% | Non-toxic | Non-toxic | Non-toxic | Non-toxic | Non-toxic | 25.6% | 94% | 93.9% | 28.2% | – | – | – | – | – | – |
| Cc1cc(OCc2cnnn2-c2cccc(I)c2)c(C)c2c1CC[C@H]1[C@H](C)C(=O)O[C@@H]21 | 15.8% | Non-toxic | 20% | Non-toxic | Non-toxic | Non-toxic | Non-toxic | Non-toxic | 15.8% | 20% | 3.15% | 15.8% | – | – | – | – | – | – |
| CC1=C2[C@H]3OC(=O)[C@@H](C)[C@@H]3CC[C@@]2(C)C=CC1=O [SANTONIN] | -40.2% | Non-toxic | – | Non-toxic | Non-toxic | Non-toxic | Non-toxic | Non-toxic | 23.1% | 25.6% | -6.09% | -36.8% | – | – | – | – | 3.65% | – |
| Cc1cc(OCc2cnnn2-c2c(Br)ccc(I)c2F)c(C)c2c1CC[C@H]1[C@H](C)C(=O)O[C@@H]21 | – | Non-toxic | – | Non-toxic | Non-toxic | Non-toxic | Non-toxic | Non-toxic | 8.57% | 50% | – | 11.4% | – | – | – | – | – | – |
| Cc1cc(OCc2cnnn2-c2ccccc2C(F)(F)F)c(C)c2c1CC[C@H]1[C@H](C)C(=O)O[C@@H]21 | 7.14% | Non-toxic | 30% | Non-toxic | Non-toxic | Non-toxic | Non-toxic | Non-toxic | – | 31.4% | 22.9% | 11.4% | – | – | – | – | – | 62.9% |
| Cc1cc(OCc2cnnn2-c2cccc(O)c2)c(C)c2c1CC[C@H]1[C@H](C)C(=O)O[C@@H]21 | 5.83% | Non-toxic | – | Non-toxic | Non-toxic | Non-toxic | Toxic | Toxic | 19.2% | 7.5% | 10% | 9.16% | – | – | – | – | 22.5% | – |
